Assay [1] concerns the target Glutamate receptor ionotropic, NMDA 2C (Rattus norvegicus, UniProt Q00961). The assay is described as follows: (§1) Compound was tested for its affinity towards PCP receptor in rat brain membrane [3H]MK-801 as radioligand. The assay is classed as cell membranes.
The target of assay [2] is T1, D(2) dopamine receptor (Rattus norvegicus, UniProt P61169). The assay is described as follows: Compound was tested for its binding affinity towards dopamine receptor D2 by using [3H]domperidone as radioligand. Summed up:
(§2)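 Rat striatal membranes from frozen tissue, washed and resuspended in 50 mM Tris-HCl with 120 mM NaCl, 5 mM KCl, 2 mM CaCl2, 1 mM MgCl2 (pH 7.4 at 37 °C). Competition binding used [3H]SCH-23390 for D1 and [3H]domperidone for D2. IC50 ± SEM from duplicate or triplicate determinations.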

Assay [3] addresses T2, D(1A) dopamine receptor (Rattus norvegicus, UniProt P18901). Briefly: Binding affinity towards Dopamine receptor D1 in rat membranes using [3H]SCH-23390 as radioligand. The class given is cell membranes.
Assay [4] has as its target T1, D(2) dopamine receptor. The assay is described as follows: Compound was tested for its binding affinity towards Dopamine receptor D2 by using [3H]domperidone as radioligand.
In assay [5] the target is T2, D(1A) dopamine receptor. Briefly: Binding affinity determined in radioreceptor binding assay by using [3H]SCH-23390 radioligand against dopamine receptor D1. The essentials: as §2
The species entered for assay [6] is Rattus norvegicus. The description is as §1.

Structures are written as SMILES. Bounds are passed on as bounds.

T2 sequence (P18901 whole entry): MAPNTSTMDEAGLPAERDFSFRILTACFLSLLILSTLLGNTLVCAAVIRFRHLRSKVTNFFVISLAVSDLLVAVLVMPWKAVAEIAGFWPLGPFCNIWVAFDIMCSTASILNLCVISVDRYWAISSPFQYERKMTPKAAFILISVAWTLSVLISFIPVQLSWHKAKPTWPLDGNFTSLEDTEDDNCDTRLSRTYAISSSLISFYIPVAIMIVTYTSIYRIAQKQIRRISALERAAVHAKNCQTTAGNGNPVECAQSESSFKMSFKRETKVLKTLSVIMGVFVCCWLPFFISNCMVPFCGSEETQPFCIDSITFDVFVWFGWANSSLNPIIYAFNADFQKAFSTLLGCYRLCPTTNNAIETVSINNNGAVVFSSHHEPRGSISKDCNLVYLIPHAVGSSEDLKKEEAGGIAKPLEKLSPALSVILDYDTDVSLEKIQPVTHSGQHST
Glutamate receptor ionotropic, NMDA 2C, sequence (Q00961 whole entry): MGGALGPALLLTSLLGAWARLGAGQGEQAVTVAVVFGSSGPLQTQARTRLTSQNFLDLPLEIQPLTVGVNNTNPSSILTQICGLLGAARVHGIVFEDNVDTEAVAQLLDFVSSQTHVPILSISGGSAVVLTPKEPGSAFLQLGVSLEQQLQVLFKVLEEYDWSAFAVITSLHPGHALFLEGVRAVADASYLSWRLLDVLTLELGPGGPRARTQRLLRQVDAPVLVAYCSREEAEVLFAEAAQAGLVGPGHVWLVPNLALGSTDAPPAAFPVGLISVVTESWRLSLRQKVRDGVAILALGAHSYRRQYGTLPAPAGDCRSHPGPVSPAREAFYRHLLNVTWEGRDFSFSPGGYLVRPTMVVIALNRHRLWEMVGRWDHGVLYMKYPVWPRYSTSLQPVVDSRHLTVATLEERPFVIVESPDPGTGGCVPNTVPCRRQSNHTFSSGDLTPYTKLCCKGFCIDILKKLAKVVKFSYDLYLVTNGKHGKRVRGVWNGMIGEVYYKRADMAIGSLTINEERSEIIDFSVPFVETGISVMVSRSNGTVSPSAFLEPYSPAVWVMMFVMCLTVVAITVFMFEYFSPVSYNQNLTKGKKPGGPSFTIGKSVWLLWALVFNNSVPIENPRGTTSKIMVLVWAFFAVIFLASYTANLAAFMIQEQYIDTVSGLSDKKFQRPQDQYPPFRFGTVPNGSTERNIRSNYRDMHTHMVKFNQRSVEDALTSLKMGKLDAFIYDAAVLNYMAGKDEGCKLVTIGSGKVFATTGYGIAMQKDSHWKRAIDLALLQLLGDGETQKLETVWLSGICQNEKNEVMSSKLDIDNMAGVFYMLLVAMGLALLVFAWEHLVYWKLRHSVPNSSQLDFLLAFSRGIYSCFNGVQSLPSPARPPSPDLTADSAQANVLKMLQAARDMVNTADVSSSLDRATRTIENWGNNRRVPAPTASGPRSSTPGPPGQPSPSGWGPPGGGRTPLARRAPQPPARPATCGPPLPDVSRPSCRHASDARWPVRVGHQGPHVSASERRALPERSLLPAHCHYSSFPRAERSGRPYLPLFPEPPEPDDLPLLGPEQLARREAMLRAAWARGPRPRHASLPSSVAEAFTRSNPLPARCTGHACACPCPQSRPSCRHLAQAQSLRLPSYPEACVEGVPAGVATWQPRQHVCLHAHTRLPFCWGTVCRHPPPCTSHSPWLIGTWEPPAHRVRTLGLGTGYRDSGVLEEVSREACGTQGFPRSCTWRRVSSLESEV
T1 sequence (P61169 whole entry): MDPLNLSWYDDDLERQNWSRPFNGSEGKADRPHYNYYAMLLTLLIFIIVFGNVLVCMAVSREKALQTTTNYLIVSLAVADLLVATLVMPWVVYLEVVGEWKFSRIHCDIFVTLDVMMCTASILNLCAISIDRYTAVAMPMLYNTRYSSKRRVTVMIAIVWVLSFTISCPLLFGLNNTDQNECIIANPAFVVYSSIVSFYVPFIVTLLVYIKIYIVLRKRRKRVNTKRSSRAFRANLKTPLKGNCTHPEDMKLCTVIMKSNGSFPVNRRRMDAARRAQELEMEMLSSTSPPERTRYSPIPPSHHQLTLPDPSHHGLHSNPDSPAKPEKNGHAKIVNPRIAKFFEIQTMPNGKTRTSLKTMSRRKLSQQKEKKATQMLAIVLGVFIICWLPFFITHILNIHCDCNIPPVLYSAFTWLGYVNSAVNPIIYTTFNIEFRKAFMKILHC

By IC50 is commonly meant the concentration needed to halve the response being measured. High values mean lower potency, low ones higher potency. Turning to `c1ccc(N2CCN(CCCc3ccc4ccccc4c3)CC2)cc1`, the figures for the IC50 in assay [1] and in assay [2] were over 10000 nM and 160 nM, respectively.

As to `c1ccc(CCCN2CCC(c3ccccc3)CC2)cc1`, the values for the IC50 in assay [3], in assay [1] and in assay [4] were over 10000 nM, over 10000 nM and 335 nM, respectively.

`c1ccc(CCCCCN2CCC(c3ccccc3)CC2)cc1`: the 50% inhibitory concentration (IC50) was over 10000 nM in assay [5], over 10000 nM in assay [1] and 210 nM in assay [2].

Take `OC1(c2ccccc2)CCN(CCCc2ccccc2)CC1`: the figures for the IC50 in assay [3], in assay [6] and in assay [4] were over 10000 nM, over 10000 nM and 1250 nM, respectively.

Turning to `c1ccc(CCCCN2CCC(c3ccccc3)CC2)cc1`, the IC50 in assay [3] was over 10000 nM; in assay [6] it was over 10000 nM; in assay [4], 165 nM.

Consider `c1ccc(CCCCN2CCN(c3ccccc3)CC2)cc1`, for which the IC50 in assay [3] was 2820 nM; in assay [1] it was over 10000 nM; in assay [2], 45 nM.
